# Tb hexokinase = T. brucei hexokinase 1 inhibition | recombinant TbHK1, G6PDH-coupled NADH A340 | hit rate 0.11% among 220,000 | inhibition, % at 10 µM;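 active means inhibition of 50% or more in the single-dose primary screen; inactive means inhibition below 50%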
# RanGTP-Impb inh = disruptors of Ran-importin-beta complex formation – biochemical, FRET, CFP-Ran, YFP-importin-beta, homogeneous, primary screen. hit rate 1.1% among 300,000. AID 2216. inhibition, % (concentration not given with the values). cell-free CFP-Ran/YFP-importin-beta FRET ratio;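 active means more than half of the replicate wells show a fall in the fluorescence ratio signal beyond about 16%, limit read from the data, passing the limit was not always enough; inconclusive means exactly half of the replicate wells pass the set limit; inactive means fewer than half of replicates pass the limit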;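 further: 0% = DMSO wells and 100% = Ran loaded with GDP instead of GTP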
# Runt-CBFb FRET = blocks binding of human RUNX1 Runt domain to CBFb; Q01196+Q13951; Cerulean-Runt/Venus-CBFb FRET ratio 530/480, 1 h; inhibition, % at 20 µM; hit rate 0.46% among 220,000; AID 1496;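 active means inhibition over about 50% at 20 µM in the single-dose screen, limit read from the data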;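 further: 0% = DMSO wells and 100% = excess unlabeled CBFb competitor control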
# Target sequence (Q01196 whole entry, looked up, the tested form may be a part): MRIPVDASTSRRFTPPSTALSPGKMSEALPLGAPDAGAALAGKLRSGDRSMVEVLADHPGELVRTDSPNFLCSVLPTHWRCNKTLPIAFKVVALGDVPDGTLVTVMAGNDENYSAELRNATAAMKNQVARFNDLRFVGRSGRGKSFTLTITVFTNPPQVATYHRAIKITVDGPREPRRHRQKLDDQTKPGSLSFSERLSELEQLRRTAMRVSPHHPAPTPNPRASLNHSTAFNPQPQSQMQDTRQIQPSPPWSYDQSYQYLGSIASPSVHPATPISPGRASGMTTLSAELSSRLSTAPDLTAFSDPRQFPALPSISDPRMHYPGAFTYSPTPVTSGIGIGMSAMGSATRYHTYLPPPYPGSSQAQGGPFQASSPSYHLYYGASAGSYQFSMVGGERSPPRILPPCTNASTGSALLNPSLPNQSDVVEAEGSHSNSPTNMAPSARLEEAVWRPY
# Target sequence (Q13951 whole entry, looked up, the tested form may be a part): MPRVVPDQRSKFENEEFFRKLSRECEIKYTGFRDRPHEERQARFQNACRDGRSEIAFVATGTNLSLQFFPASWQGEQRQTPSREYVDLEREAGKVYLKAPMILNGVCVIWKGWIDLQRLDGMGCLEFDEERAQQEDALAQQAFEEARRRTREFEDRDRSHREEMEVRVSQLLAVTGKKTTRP
#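 Reagent – Venus-CBFb binding partner, 100 nM · Assay system – Cerulean-tagged RUNX1 Runt domain (FRET donor) fusion protein · Input – 100 nM per protein · Incubation – two 1 h room-temperature incubations shielded from light · Measured by – FRET fluorescence · Medium – Tris buffer pH 7.5 with salts and BSA · Benchmarks – unlabeled CBFb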
# p97 inhibitor = blocks human p97 ATPase activity | P55072 | recombinant p97 ATPase, Kinase-Glo ATP luminescence, 3 h | inhibition, % at 8 µM | hit rate 0.42% among 220,000 | AID 1481; in the data active means inhibition above about 15%;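 further: 0% = DMSO vehicle and 100% = wells lacking enzyme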
# Runt-SMMHC FRET = blocks binding of human RUNX1 Runt domain to CBFb-SMMHC | Cerulean-Runt/Venus-CBFb-SMMHC FRET ratio 530/480, 1 h | inhibition, % at 20 µM | hit rate 0.74% among 220,000 | AID 1434;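 active means mean inhibition across duplicate retests at 20 µM reaching about 50%, limit read from the data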;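 further: 0% = DMSO wells and 100% = wells with excess untagged CBFb-SMMHC; inhibitors lower the FRET ratio by blocking Runt binding to CBFb-SMMHC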
# Hck-Nef inh = inhibitors of human Hck kinase activated by Nef | P08631 | Recombinant Hck-YEEI plus Nef, Z-Lyte FRET kinase assay | inhibition, % at 20 µM | hit rate 0.68% among 220,000;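 active means Hck-Nef kinase inhibition above about 50%, limit read from the data; inactive means inhibition below that limit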;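 further: 0% = DMSO with Hck plus Nef and 100% = Hck alone without Nef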
# * hit, by the source's call; ? = inconclusive; . = no result given. Only some compounds are listed: those with a hit (about 2.1% of all), similar ones and a draw of the others.
SMILES,Tb hexokinase,RanGTP-Impb inh,Runt-CBFb FRET,p97 inhibitor,Runt-SMMHC FRET,Hck-Nef inh
Cc1ccc(C2NC(=O)c3c(sc4c3CCN(C)C4)N2)o1 (stereo unspecified),-17.3,105.7*,88.0*,2.5,71.7*,1.5
CC1CCN(CC(=O)Nc2ccc(C(=O)N3CCCCC3)cc2)CC1,.,1.5,.,.,.,.
CC(=O)N1CCN(C(=O)c2cccc(S(=O)(=O)NCc3ccccc3)c2)CC1,.,2.4,.,.,.,.
COc1cc(NC2=CC(=O)CC(C)(C)C2)cc(OC)c1,-12.1,1.8,1.6,-1.9,-3.7,1.1
CCOc1cc(/C=C(\C#N)C(=O)Nc2ccccc2[N+](=O)[O-])ccc1OCc1cccc2ccccc12,-5.3,.,1.3,0.4,-5.1,55.3*
COc1ccc2ccccc2c1CN1CCN(C)CC1,-3.8,0.3,-0.1,-0.9,-2.7,-10.7
CCCCCCc1cc2cc(C(=O)Nc3ccccc3OC)c(=O)oc2cc1O,3.5,92.6*,133.0*,3.1,63.1*,15.1
COc1ccc(-c2ncc(CN3CCC(CO)(Cc4cccc(OC)c4)CC3)cn2)cc1,-7.8,81.9*,7.6,-0.5,26.2,6.5
Nc1cccc2c1C(=O)N(C(=O)c1cccc(S(=O)(=O)N3CCCC3)c1)C2=O,-0.4,9.3,-30.5,-4.0,61.6*,-23.1
Cc1ccc(SCCNS(=O)(=O)c2ccc3c(c2)OCCO3)cc1,-6.4,3.5,-4.4,-7.4,-3.3,0.7
CC(C)(C)c1ccc(-n2ncc3c2CCCC3NC(=O)CN2CCCCC2=O)cc1 (stereo unspecified),.,0.7,.,.,.,.
CC1(C)CC(=O)C=C(Nc2ccc(F)cc2)C1,-8.6,27.3*,1.3,-0.5,-4.9,0.4
OCCNc1nc2ccccc2nc1NCCO,1.1,3.5,1.3,3.0,4.2,4.1
COc1ccc(-c2nn(-c3ccccc3)cc2C(N)=O)cc1OC,.,6.1,.,.,.,.
Cc1ccc2nc(N3CCN(C=O)CC3)nc(-c3ccccc3)c2c1,-7.6,53.9*,13.6,-5.5,87.6*,12.1
COc1ccccc1C1CCN(C(=O)c2ccccc2)CC1,.,-0.6,.,.,.,.
O=C(O)c1ccccc1CSc1nc2ccccc2[nH]1,.,3.6,.,.,.,.
CC(=O)c1sc(Nc2nc3ccc(F)cc3s2)nc1C,2.7,47.3*,58.9*,-0.2,79.3*,36.8
CCCOc1ccc2cc(C(=O)NCc3ccccc3)c(=O)oc2c1,.,58.9*,.,.,.,.
Cn1c(-c2cc3ccccc3oc2=O)nc2ccccc21,-38.0,-1.9,-0.3,7.3,0.6,-2.7
O=C(O)c1ccc2c(c1)C(=O)N(c1cccc(C(=O)/C=C/c3ccccc3)c1)C2=O,-19.9,0.5,4.0,8.4,0.8,35.1
C=CCNc1nc(N2CCCCC2)c(C#N)c2c1CN(Cc1ccccc1)CC2,1.3,51.8*,10.0,3.0,0.4,1.0
COc1ccc(-c2ccc(C(c3c(C)[nH][nH]c3=O)c3c(C)[nH][nH]c3=O)o2)c([N+](=O)[O-])c1,1.9,.,20.1,15.0*,4.6,21.8
COc1cccc(C2C=C(c3ccc(Br)s3)Nc3ncnn32)c1OC (stereo unspecified),-11.8,-15.4,18.8,-4.3,63.3*,-5.6
CC1C/C(=C/c2ccco2)C(=O)/C(=C/c2ccco2)C1 (stereo unspecified),4.6,-9.0,9.7,1.2,-0.8,66.6*
SMILES,Tb hexokinase,RanGTP-Impb inh,Runt-CBFb FRET,p97 inhibitor,Runt-SMMHC FRET,Hck-Nef inh
COc1cc2c(C(=O)Nc3ccc4c(c3)OCO4)cn(CC(C)C)c(=O)c2cc1OC,-28.4,22.4*,-14.4,-2.2,1.3,8.3
COCc1c(Br)c(C)nc2sc3c(=O)[nH]nnc3c12,.,4.3,.,.,.,.
Cn1c(=O)c2cc(S(=O)(=O)NCCC(=O)NCc3ccccc3Cl)ccc2n(C)c1=O,44.9,-1.9,137.5*,0.8,-1.6,1.9
CCN1CCCC1CNS(=O)(=O)c1ccc(Cl)c(C(F)(F)F)c1 (stereo unspecified),4.6,-4.0,1.4,4.3,1.6,17.8
COCCNC(=S)N=Nc1c(O)[nH]c2c(C)cc(C)cc12,-5.9,156.3*,-1.0,-0.2,-1.4,4.5
CCOC(=O)c1sc(Nc2nc3ccc(OC)cc3s2)cc1C,-23.0,-0.7,6.2,-1.2,62.0*,4.0
OC(CNCC1CCCO1)Cn1c2ccc(Cl)cc2c2cc(Cl)ccc21 (stereo unspecified),-0.8,-5.3,0.0,-1.8,-0.7,1.6
CC(C)CC(OC(=O)c1nsc(Cl)c1Cl)C(=O)NCC1CCCO1 (stereo unspecified),.,7.4,.,.,.,.
CCNC(=O)c1c(O)c2ccccc2[nH]c1=O,-1.6,96.0*,0.7,6.7,-2.1,-3.6
CCCN1C=CC(=C/C=C(\C#N)C(=O)OCC)C=C1,1.6,?,-41.5,4.1,-92.1,-0.7
O=Cc1ccc(O)cc1O,.,4.7,.,.,.,.
CC1(C)Oc2ccc3ccc(=O)oc3c2/C(=C/Nc2ccccn2)C1=O,3.9,0.4,-6.4,-3.8,-6.5,-7.2
COc1cc(-c2nnc(SCc3cc(=O)oc4cc(O)c(O)cc34)o2)cc(OC)c1OC,-9.7,9.1,67.3*,7.5,58.7*,10.8
COc1ccc(C2C3=C(CC(C)(C)CC3=O)Nc3c2c(=O)[nH]c(=O)n3Cc2ccccc2)cc1 (stereo unspecified),3.5,83.7*,101.7*,-0.8,40.3,1.0
COc1cccc2sc3ccc(C#CC4(O)CCCCC4)cc3c(=O)c12,.,49.4*,.,.,.,.
O=C(NNc1cc(N2CCOCC2)nc(N2CCOCC2)n1)C12CC3CC(CC(C3)C1)C2,-1.3,57.0*,-3.5,-8.3,-1.1,-2.3
Cc1ccc(S(=O)(=O)/N=C2/C=C(Sc3ncn[nH]3)C(=O)c3ccccc32)cc1,34.8,.,14.1,23.5*,42.9,4.9
COc1ccc(NC(=O)CSc2nc(O)cc(=O)n2-c2ccc(OC)cc2)cc1,.,-1.6,.,.,.,.
O=C(O)c1cc(S(=O)(=O)O)cc(Nc2c3ccccc3nc3ccccc23)c1O,.,101.8*,.,.,.,.
CC(=O)c1sc2ccccc2c1OC(=O)c1ccco1,1.5,37.5*,13.1,-2.5,36.7,31.5
O=C(Oc1ccc(Cl)c2cccnc12)c1ccco1,-3.9,-2.1,0.5,0.5,0.4,1.1
Cc1cc2nc(-c3cccnc3SCC(=O)NC(C)C)[nH]c2cc1C,-6.2,-6.9,-2.6,-13.6,0.8,12.5
COc1ccc(CCC(=O)Nc2sccc2C#N)cc1,-2.4,1.4,1.0,4.5,-4.3,59.3*
Cc1ccc(-c2cc(C(F)F)n3ncc(C(=O)Nc4cn(C)nc4C)c3n2)cc1,-14.9,0.0,.,1.0,.,22.1
COc1cc(C(=S)N2CCCC2)ccc1O,-10.5,2.0,42.2,5.0,66.5*,-0.1
Cc1cccn2c(=O)c3cc(C(=O)NCc4ccco4)c(=N)n(C4CCCC4)c3nc12,.,130.0*,.,.,.,.
COc1ccccc1N1C(=O)C2CC(C)=C(C)CC2C1=O (stereo unspecified),2.5,-3.3,-1.3,0.3,0.1,1.5
Cc1ccccc1-n1c(=O)cc(N2CCN(Cc3ccccc3)CC2)[nH]c1=O,1.0,9.3,1.2,5.1,-7.6,-0.4

# Source: PubChem BioAssay
